Bioassay records (PubChem)
The list is not random: actives were taken first. Their share in the collection is about 1.8%.
NPY1 pot ag = NPY-Y1 receptor potentiators or agonists, primary screen, cell-based | NPY-Y1 expressing cells, potentiator/agonist activation | Neuropeptide Y receptor type 1 (Homo sapiens), P25929 | actives 0.37% (n = 220,000) | activation, % at 3.6 µM; in the data active = activation above about 33%, passing the limit was not always enough;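 note: cells stimulated with NPY at EC10 then isoproterenol at EC100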
NPY Y1 blocker = NPY-Y1 receptor antagonists, primary screen, cell-based | inhibition, % at 3.6 µM | HEK293-CNG Y1 cells, membrane potential fluorescence; NPY at EC95, then isoproterenol | actives 1% (n = 200,000) | Neuropeptide Y receptor type 1 (Homo sapiens), P25929;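 active = inhibition above the campaign mean inhibition of all tested compounds plus 3 SD, cut at about 20% in these data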
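Test system – HEK293 Y1/CNG channel cell line · Also added – NPY agonist 25 nM, then isoproterenol 1 µM plus Ro 20-1724 25 µM · Compound dosing – one concentration, 3.6 µM, in 0.4% DMSO · Schedule – compound incubation 1 h at room temperature, readout 45 min post-stimulation · Technique – fluorescence, membrane potential probe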
NPY2 pot ag = NPY-Y2 potentiators or agonists, primary screen, cell-based | Neuropeptide Y receptor type 2 (Homo sapiens), P49146 | cells expressing NPY-Y2, potentiator/agonist read-out | activation, % at 3.6 µM | actives 0.45% (n = 220,000); in the data active = activation above about 27%;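 note: cells stimulated with NPY near EC25 plus isoproterenol at EC100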
Target sequence (P49146 whole entry, looked up): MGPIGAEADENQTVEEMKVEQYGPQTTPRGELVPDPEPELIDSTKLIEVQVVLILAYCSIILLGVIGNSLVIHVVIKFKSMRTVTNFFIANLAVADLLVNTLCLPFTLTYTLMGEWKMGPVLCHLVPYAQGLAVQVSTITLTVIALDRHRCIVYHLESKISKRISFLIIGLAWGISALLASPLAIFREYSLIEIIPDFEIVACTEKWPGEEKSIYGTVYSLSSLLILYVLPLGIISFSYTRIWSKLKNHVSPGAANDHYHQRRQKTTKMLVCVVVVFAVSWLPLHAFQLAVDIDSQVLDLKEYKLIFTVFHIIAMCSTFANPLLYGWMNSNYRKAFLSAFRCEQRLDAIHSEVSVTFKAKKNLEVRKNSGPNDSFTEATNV
NPY Y2 blocker = NPY-Y2 receptor antagonists, primary screen, cell-based | Neuropeptide Y receptor type 2 (Homo sapiens), P49146 | NPY-Y2 expressing cells, antagonist mode | inhibition, % at 2.7 µM | actives 0.99% (n = 140,000); in the data active = inhibition above about 17%
NPY1 antag ctr = NPY-Y1 receptor antagonists, selectivity check, counter-screen for NPY-Y2 antagonist project, cell-based | AID 1256, 2008 | actives 19% (n = 710) | cell-based NPY-Y1 antagonism counterscreen | inhibition, % at 3.6 µM | shares compounds with NPY Y2 blocker; in the data active = inhibition above about 20%;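 note: cells challenged with NPY then isoproterenol with cAMP sensed through a CNG channel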
NPY2 antag conf = NPY-Y2 receptor antagonists, retest of hits, confirmation, HEK293-CNG cells, membrane potential fluorescence, triplicate | actives 32% (n = 710) | shares compounds with NPY Y2 blocker | inhibition, % at 2.8 µM | HEK293 NPY-Y2 CNG channel;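 active = mean inhibition of triplicate wells above the hit cutoff set in the primary screen, cut at about 17% in these data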
Each line names hits and unclear results; the compound was inactive in the other large screens (follow-up assays come after a bar, where shown).

N=c1n(Cc2ccccc2)c2ccccc2n1CC(O)COc1ccc(Cl)cc1Cl (stereo not given)	none (no result: NPY Y2 blocker)
Cc1ccccc1Nc1nc(N)c2ccccc2n1	none (no result: NPY Y2 blocker)
Nc1nn(-c2ccccc2)nc1C(=O)OCc1ccccc1	none (no result: NPY Y1 blocker, NPY Y2 blocker)
Clc1ccc(C2=Nn3c(nnc3-c3n[nH]c4c3CCC4)SC2)cc1Cl	NPY Y2 blocker 67 | NPY1 antag ctr inactive | NPY2 antag conf 18
CCCCn1nnnc1NCc1ccc(N(CC)CC)cc1	none
CCCCN1CNC(=S)N(c2ccc(C(=O)OCC)cc2)C1	none
Nc1nnc(-c2cc3c(ccc4ccccc43)oc2=O)s1	none (no result: NPY Y2 blocker)
Cc1c(Cl)cccc1NC(=O)C1NC(=O)CC1c1ccccc1 (stereo not given)	none
O=C(Nc1ccc(S(=O)(=O)NC2CCCC2)cc1)c1cnccn1	NPY Y2 blocker 23 | NPY1 antag ctr inactive | NPY2 antag conf inactive
CC(C)NCC(O)COCCOc1ccc(C(C)(C)C)cc1 (stereo not given)	NPY Y2 blocker 24 | NPY1 antag ctr inactive | NPY2 antag conf inactive
Cc1cc(C(=O)CSc2nnc(-c3cccs3)o2)c(C)n1-c1ccccc1	NPY Y2 blocker 20 | NPY1 antag ctr inactive | NPY2 antag conf inactive
COc1ccc(-c2cc3cc(OC)c(OC)cc3c(C)n2)cc1C	none (no result: NPY Y1 blocker, NPY Y2 blocker)
O=S(=O)(Nc1nc2ccccc2[nH]1)c1ccc2ccccc2c1	NPY Y2 blocker 19 | NPY1 antag ctr inactive | NPY2 antag conf inactive
CCOc1ccc(NC(=S)N2CCC(C(O)(c3ccccc3)c3ccccc3)CC2)cc1	NPY Y2 blocker 54 | NPY1 antag ctr inactive | NPY2 antag conf 94
O=[N+]([O-])c1ccc(-c2csc(Nc3ccccc3)[n+]2Cc2ccccc2)cc1	NPY Y2 blocker 19 | NPY1 antag ctr inactive | NPY2 antag conf inactive
CCCCn1c(=N)n(CCOc2ccc(C)cc2)c2ccccc21	NPY Y2 blocker 20 | NPY1 antag ctr inactive | NPY2 antag conf inactive
CCOC(=O)Cn1nc(-c2ccccc2)c2cnc3ccc(C)cc3c21	NPY Y2 blocker 24 | NPY1 antag ctr 24 | NPY2 antag conf 19
COc1ccc(C)cc1NC(=O)CSc1nnc(COc2ccc(Cl)cc2)n1Cc1ccco1	none
COC(=O)c1ccc(CC(=O)c2ccc(O)cc2O)o1	none
O=C1CCN1C1(C(=O)NC2CCCCC2)CCCC1	none
Cc1cccc(NC(=O)c2ccc([N+](=O)[O-])s2)c1C	none
COc1ccccc1CCNCc1ccc(OC)c(OCc2ccccc2)c1	NPY Y2 blocker 20 | NPY1 antag ctr inactive | NPY2 antag conf 92
Cc1ccccc1N1C(=O)c2ccccc2N2C(=O)c3ccccc3C12 (stereo not given)	NPY Y2 blocker 23 | NPY1 antag ctr inactive | NPY2 antag conf inactive
CCCCc1nc2ccccc2c(N)c1CCC (tested in a mixture with another compound)	NPY Y2 blocker 18 | NPY1 antag ctr inactive | NPY2 antag conf inactive
C/C(=N\O)c1ccc(N2C(=O)C3CC=C(Cl)CC3C2=O)cc1 (stereo not given)	NPY Y2 blocker 23 | NPY1 antag ctr inactive | NPY2 antag conf inactive
C/C(=N\Nc1nc2ccccc2[nH]1)c1ccc2c(c1)OCCO2	none (no result: NPY Y2 blocker)
COCCn1c(-c2ccccc2)cnc1SCC(=O)Nc1cccc2ccccc12	none
O=C(NNc1c(F)c(F)cc(F)c1F)c1cc2ccccc2oc1=O	none (no result: NPY Y2 blocker)
N#CC(C#N)=C1C=CC=CN1/C(=C\c1ccco1)C(=O)c1ccc(Cl)cc1	NPY Y2 blocker 18 | NPY1 antag ctr inactive | NPY2 antag conf 83
O=C(c1ccccc1)N(Cc1cccnc1)C1(C(=O)Nc2ccccc2)CCCCC1	NPY Y2 blocker 19 | NPY1 antag ctr inactive | NPY2 antag conf inactive
Cc1ccc(-c2nc3ncccc3o2)cc1NC(=O)COc1ccccc1	NPY Y2 blocker 21 | NPY1 antag ctr inactive | NPY2 antag conf inactive
CCOC(=O)CCCCC(=O)c1[nH]c(=O)[nH]c1CSc1nnc2c3ccccc3n(C(C)C)c2n1	NPY Y2 blocker 32 | NPY1 antag ctr inactive | NPY2 antag conf 45
Cc1cccc(N2CCN(CC(=O)Nc3ccccc3[N+](=O)[O-])CC2)c1C	NPY Y2 blocker 38 | NPY1 antag ctr inactive | NPY2 antag conf inactive
Cc1cccc(NC(=O)C(CC(C)C)NC(=O)C2CCC(C)CC2)n1 (stereo not given)	none (no result: NPY Y2 blocker)
COC(=O)c1ccc(C(C(=O)NC2CCCCC2)N(Cc2ccc(F)cc2)C(=O)Cc2cccs2)cc1 (stereo not given)	NPY Y2 blocker 19 | NPY1 antag ctr inactive | NPY2 antag conf inactive
O=C(NC1CCCCC1)C(c1ccc2ncccc2c1)N(Cc1ccc(F)cc1)C(=O)c1cccs1 (stereo not given)	NPY Y2 blocker 31 | NPY1 antag ctr inactive | NPY2 antag conf inactive
C=CC(C)Sc1nc2c(c(=O)n(C)c(=O)n2C)n1Cc1ccccc1Cl (stereo not given)	NPY Y2 blocker 18 | NPY1 antag ctr inactive | NPY2 antag conf inactive
Cc1cc([N+](=O)[O-])c2c(c1C)C1C=CCC1C(c1ccccn1)N2 (stereo not given)	none (no result: NPY Y2 blocker)
CCC(=O)Nc1ccc(-c2cc3ccccc3oc2=O)cc1	none (no result: NPY Y2 blocker)
Cc1nc(-c2ccccc2)sc1C(=O)CSc1ccc(F)cc1	NPY Y2 blocker 20 | NPY1 antag ctr 21 | NPY2 antag conf 25
O=c1c2sccc2nc(SCc2ccc([N+](=O)[O-])cc2)n1Cc1ccccn1	none
O=C(Nc1ccc(Cl)cc1)c1csc(-c2ccccc2)n1	NPY Y2 blocker 20 | NPY1 antag ctr inactive | NPY2 antag conf 23
CC/C(=C\C1CCCCC1)C(NP(=O)(c1ccccc1)c1ccccc1)c1ccccc1 (stereo not given)	NPY Y2 blocker 23 | NPY1 antag ctr 38 | NPY2 antag conf 34
OC1(c2ccccc2)CCN(Cc2ccccc2)C2CCCCC21 (stereo not given)	NPY Y2 blocker 29 | NPY1 antag ctr inactive | NPY2 antag conf 43
Cc1ccc(N2C(=O)c3ccccc3C2C(=O)c2cc(C)ccc2O)cc1 (stereo not given)	NPY Y2 blocker 27 | NPY1 antag ctr 35 | NPY2 antag conf 38
CCSc1nnc(NC(=O)CCc2ccccc2)s1	none
Cc1ccc(C(=O)c2c(C)oc3c2C(=O)C(=O)c2ccccc2-3)cc1	none
O=C(O)c1nn(-c2cccc(Cl)c2)c(=O)cc1O	none (no result: NPY Y2 blocker)
O=C(Cc1ccc(Cl)cc1)Nc1ccc(NC(=O)c2ccccc2)cc1	NPY Y2 blocker 21 | NPY1 antag ctr inactive | NPY2 antag conf inactive
CCCCOC(=O)Nc1nc(C)c(C(=O)OCC)s1	NPY Y2 blocker 18 | NPY1 antag ctr inactive | NPY2 antag conf inactive
COc1ccc(OCc2csc(N)n2)cc1	none (no result: NPY Y2 blocker)
